Measurements from ChEMBL document CHEMBL1649410, “Discovery of 7-N-piperazinylthiazolo[5,4-d]pyrimidine analogues as a novel class of immunosuppressive agents with in vivo biological activity” (J Med Chem, 2011).

Legend:
Lymphocyte = test: Immunosuppressive activity in peripheral blood lymphocytes isolated from two individuals assessed as proliferation using [methyl-3H]thymidine by mixed lymphocyte reaction assay; assay type: functional, cell-based; conditions: Homo sapiens
In short: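 Human PBMCs from heparinized blood of healthy donors, isolated over Lymphoprep, 1.6 × 10⁶ cells/mL in RPMI-1640 with 10% heat-inactivated FCS. Stimulators: RPMI1788 cells given 30 μg/mL mitomycin C, 20 min, 37 °C, washed, 0.6 × 10⁶ cells/mL. Cells mixed with diluted compound, 5 days at 37 °C in 5% CO₂. 1 μCi (methyl-³H)thymidine added for last 18 h; harvested, cpm counted. IC₅₀ from two independent experiments (mean).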

Mus musculus [1] = test: Toxicity in BALB/c mouse during cardiac allograft from C57BL/6 mouse at 40 mg/kg, po treatment started from day of transplantation for 30 days; assay type: organism-based; parameters: dose 40 mg/kg, route oral; conditions: in vivo, 720 h
In short: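 Female mice aged 8-10 weeks, 20-25 g: C57BL/6 (H-2^b) donors, Balb/c (H-2^d) recipients. Recipients randomized to groups. Dosing 40 (mg/kg)/day by daily gavage. Vehicle 30% 2-hydroxypropyl-β-cyclodextrin given alone to controls (n = 6). […] Graft survival recorded in days. Student t test against vehicle group.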

Mus musculus [2] = test: Suppression of cardiac allograft rejection of C57BL/6 mouse to BALB/c mouse assessed as surviving days at 40 mg/kg, po treatment started from day of transplantation for 30 days by immunosuppressive assay; assay type: functional
In short: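 Female mice aged 8-10 weeks and weighing 20-25 g. Donors were inbred C57BL/6 (H-2b) and recipients Balb/c (H-2d). Animals were randomly allocated and dosed by daily gavage in 30% 2-hydroxypropyl-β-cyclodextrin. […] Each graft was scored as surviving days, compared with vehicle by Student t test.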

Compound | IC50 (Lymphocyte) [µM] | Activity (Mus musculus [1]) | Survival (Mus musculus [2]) [days]
Nc1nc(N2CCN(C(=O)COc3ccc(Cl)cc3)CC2)c2nc(-c3cccnc3)sc2n1 | 0.05 | Non-toxic | >17
Nc1nc(N2CCN(C(=O)COc3ccc(Cl)cc3)CC2)c2nc(CCc3ccc(F)cc3)sc2n1 | 4.4 |  | 
COc1ccc(OCC(=O)N2CCN(c3nc(N)nc4sc(-c5ccc(F)cc5)nc34)CC2)cc1 | 0.04 |  | 
Nc1nc(N2CCN(C(=O)COc3ccc(Cl)cc3)CC2)c2nc(-c3ccncc3)sc2n1 | 0.04 |  | 
Nc1nc(N2CCNCC2)c2nc(-c3ccc(F)cc3)sc2n1 | 4.3 |  | 
Nc1nc(N2CCN(C(=O)COc3ccc(Cl)cc3)CC2)c2nc(CCOc3ccc(F)cc3)sc2n1 | 3.54 |  | 
Nc1nc(N2CCN(C(=O)COc3ccc(F)cc3)CC2)c2nc(-c3cccnc3)sc2n1 | 0.012 |  | 
CC(c1ccc(F)cc1)c1nc2c(N3CCN(C(=O)COc4ccc(Cl)cc4)CC3)nc(N)nc2s1 (centres undefined) | 4.38 |  | 
CCCCCc1nc2c(N3CCN(C(=O)COc4ccc(Cl)cc4)CC3)nc(N)nc2s1 | 0.69 |  | 
Cc1ccc(NC(=O)N2CCN(c3nc(N)nc4sc(-c5ccc(F)cc5)nc34)CC2)cc1 | 0.7 |  | 
CCCCCN1CCN(c2nc(N)nc3sc(-c4ccc(F)cc4)nc23)CC1 | > 10 |  | 
Nc1nc(N2CCN(C(=O)COc3ccc(Br)cc3)CC2)c2nc(-c3ccc(F)cc3)sc2n1 | 0.38 |  | 
Nc1nc(N2CCN(C(=O)COc3ccc(Cl)cc3)CC2)c2nc(-c3ccccn3)sc2n1 | 0.23 |  | 
Cc1ccc(-c2nc3c(N4CCN(C(=O)COc5ccc(Cl)cc5)CC4)nc(N)nc3s2)cc1 | 0.35 |  | 
Nc1nc(N2CCN(C(=O)OCc3ccccc3)CC2)c2nc(-c3ccc(F)cc3)sc2n1 | 4.9 |  | 
Nc1nc(N2CCN(C(=O)COc3ccc(Cl)cc3)CC2)c2nc(-c3ccc(F)cc3)oc2n1 | 3 |  | 

Compound | IC50 (Lymphocyte) [µM] | Activity (Mus musculus [1]) | Survival (Mus musculus [2]) [days]
Nc1nc(N2CCN(C(=O)COc3ccc(F)cc3)CC2)c2nc(-c3ccc(F)cc3)sc2n1 | 0.07 |  | 
Nc1nc(N2CCN(C(=O)COc3ccc(Cl)cc3)CC2)c2cc(-c3ccc(F)cc3)sc2n1 | 0.7 |  | 
Cc1cccc(NC(=O)N2CCN(c3nc(N)nc4sc(-c5ccc(F)cc5)nc34)CC2)c1 | 0.3 |  | 
C/C=C/C[C@@H](C)[C@@H](O)[C@H]1C(=O)N[C@@H](CC)C(=O)N(C)CC(=O)N(C)[C@@H](CC(C)C)C(=O)N[C@@H](C(C)C)C(=O)N(C)[C@@H](CC(C)C)C(=O)N[C@@H](C)C(=O)N[C@H](C)C(=O)N(C)[C@@H](CC(C)C)C(=O)N(C)[C@@H](CC(C)C)C(=O)N(C)[C@@H](C(C)C)C(=O)N1C [CYCLOSPORINE] |  |  | >30
Nc1nc(N2CCN(C(=O)COc3ccc(Cl)cc3)CC2)c2nc(-c3ccc(F)cc3)[nH]c2n1 | 0.8 |  | 
Nc1nc(N2CCN(C(=O)COc3ccccc3)CC2)c2nc(-c3ccc(F)cc3)sc2n1 | 0.09 |  | 
Nc1nc(N2CCN(C(=O)COc3ccc(Cl)cc3)CC2)c2nc(Cc3ccc(F)cc3)sc2n1 | 0.7 |  | 
Nc1nc(N2CCN(C(=O)COc3ccc(Cl)cc3)CC2)c2sc(-c3ccc(F)cc3)nc2n1 | > 10 |  | 
COc1ccc(OCC(=O)N2CCN(c3nc(N)nc4sc(-c5cccnc5)nc34)CC2)cc1 | 0.012 |  | 
CC(C)(Oc1ccc(Cl)cc1)C(=O)N1CCN(c2nc(N)nc3sc(-c4ccc(F)cc4)nc23)CC1 | > 10 |  | 
Nc1nc(N2CCN(C(=O)COc3ccc(Cl)cc3)CC2)c2nc(-c3ccc(F)cc3)sc2n1 | 0.49 |  | 
Nc1nc(N2CCN(Cc3ccccc3)CC2)c2nc(-c3ccc(F)cc3)sc2n1 | > 10 |  | 
Nc1nc(N2CCN(S(=O)(=O)c3ccccc3)CC2)c2nc(-c3ccc(F)cc3)sc2n1 | > 10 |  | 
Nc1nc(N2CCN(C(=O)COc3ccc(Cl)cc3)CC2)c2nc(-c3ccc(Cl)cc3)sc2n1 | 0.27 |  | 
Nc1nc(N2CCN(C(=O)COc3ccc(Cl)cc3)CC2)c2nc(CCCCc3ccc(F)cc3)sc2n1 | 0.92 |  | 
Cc1cccc(N2CCN(c3nc(N)nc4sc(-c5ccc(F)cc5)nc34)CC2)c1 | > 10 |  | 
